Experimental data pooled from the literature.
Target: Casein kinase I isoform gamma-1 (CSNK1G1, Homo sapiens, UniProt Q9HCP0)

| SMILES | effect on | mode | method | tested at | measurement | value |
| --- | --- | --- | --- | --- | --- | --- |
| CO[C@@H]1[C@H](N(C)C(=O)c2ccccc2)C[C@H]2O[C@]1(C)n1c3ccccc3c3c4c(c5c6ccccc6n2c5c31)C(=O)NC4 | enzyme activity | inhibitor |  | 1 µM | inhibition | 0% |
| CCCCC(=O)Nc1ccc(-c2ccc3ncn(CCC)c(=O)c3c2)cn1 | binding |  | competition with immobilised ligand | 0.5 µM | remaining binding | 100% |
| C[C@H]1CC[C@H](n2c3cnccc3c3cnc(Nc4ccc5c(n4)CCN(C(=O)CO)C5)nc32)CC1 | cell-free assay |  |  | 1 µM | remaining signal | 100% |
| C1=C/COCc2cc(ccc2OCCN2CCCC2)Nc2nccc(n2)-c2cccc(c2)COC/1 | cell-free assay |  |  | 0.1 µM | remaining signal | 72% |
| CN1CCN(C(=O)c2ccc(NC(=O)Nc3ccc(N(C)c4ccnc(Nc5ccc(CS(C)(=O)=O)cc5)n4)cc3)cc2)CC1 | binding |  |  | 1 µM | remaining binding | 100% |
| C#Cc1cc(-c2cc(Nc3nc(N[C@@H](C)c4ccc(F)cn4)ncc3Cl)n[nH]2)ccc1C=O | enzyme activity | inhibitor |  | 0.2 µM | inhibition | 4.78% |
| Cc1cc(O)c(-c2ccc([C@@H](C)CN(C)C)cc2)c2c1[nH]c(=O)c1sccc12 | enzyme activity | inhibitor |  | 0.1 µM | inhibition | -2.19% |
| CC(C)S(=O)(=O)c1ccc2nccc(Nc3ccc4sc(C5CCCC5)nc4c3)c2c1 | enzyme activity | inhibitor |  | 1 µM | activity vs control | 96% |
| C=CC(=O)N1CCC[C@@H](n2nc(-c3ccc(Oc4ccccc4)cc3)c3c(N)ncnc32)C1 | enzyme activity | inhibitor |  | 1 µM | inhibition | 7% |
